# Screening data as filed in PubChem.
# Arbovirus anti – antivirals against arbovirus infection; arbovirus infection cell-based antiviral screen; inhibition, % at 10 µM; 200,000 compounds, 0.37% hits; AID 1251; in the data active = inhibition above about 30%
# PKD1 inh – PKD1 (human) kinase inhibition; Q15139; PKD1 kinase fluorescence polarization assay; inhibition, % (test concentration not listed); 200,000 compounds, 0.056% hits
# L major viab – Leishmania major promastigote growth inhibition; Leishmania major promastigotes, resazurin fluorescence viability; inhibition, % at 10 µM; 200,000 compounds, 9% hits; AID 1063;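 also: promastigotes grown with compound for 44 hours at 28 °C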
# Wee1 degr inh – blocks degradation of human Wee1 kinase | AID 1321 | P30291 | 220,000 compounds, 1.2% hits | reporter increase, % at 5 µM | HeLa Luc-Wee1K328M stability, luciferase luminescence; 100% = proteasome inhibitor MG132 effect;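 active = activation above the mean of all tested compounds plus 3 SD, set per screening run, cut at about 8.8% in these data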;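 also: cells exposed to compound for 20 h before luminescence read; 0% = DMSO alone and 100% = MG132 at 30 µM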
# CHOP inhibitor – CHOP inhibition in unfolded protein response; 220,000 compounds, 3.8% hits; CHO-K1 CHOP-promoter luciferase, tunicamycin-induced, 15-18 h; inhibition, % at 10 µM;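 active = compounds that reduced the stress-induced luciferase reporter signal by more than about 70% of percent inhibition, limit read from the data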;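 also: 0% = tunicamycin plus vehicle and 100% = wells without tunicamycin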
# Rad51 HR inh – blocks human Rad51 in homologous recombination | inhibition, % at 10 µM | AID 1385 | 200,000 compounds, 0.085% hits | Q06609 | hRad51 DNA strand exchange, fluorescence dequenching;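 active = inhibition above 40% at the single screening dose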;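 also: 0% = DMSO control wells and 100% = blanks with heterologous ssDNA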
# Target sequence (Q06609 whole entry, looked up): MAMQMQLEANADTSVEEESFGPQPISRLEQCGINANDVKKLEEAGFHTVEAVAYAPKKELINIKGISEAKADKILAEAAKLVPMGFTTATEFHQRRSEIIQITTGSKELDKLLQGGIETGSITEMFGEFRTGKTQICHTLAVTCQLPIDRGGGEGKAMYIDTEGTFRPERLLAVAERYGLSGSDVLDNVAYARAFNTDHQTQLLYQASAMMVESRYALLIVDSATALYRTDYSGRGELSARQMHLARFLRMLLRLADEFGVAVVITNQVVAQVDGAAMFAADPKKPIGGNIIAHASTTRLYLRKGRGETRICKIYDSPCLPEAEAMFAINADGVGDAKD
#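 Test system: preformed human Rad51 ssDNA filaments; also added: Donor/quencher-labelled 47-bp dsDNA substrate; doses: 10 µM final, single point; times: 37 °C 15-min filament assembly, 30-min compound preincubation, 15-min exchange; detection: FRET fluorescence dequenching, excitation 485 nm, emission 520 nm; read-out basis: Fluorescence-based percent inhibition, control- and blank-normalised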
# CHOP confirm – confirmation of CHOP induction inhibitors; inhibition, % at 10 µM; CHO-CHOP promoter luciferase reporter, tunicamycin-induced, luminescence; AID 504437; shares compounds with CHOP inhibitor; 2,100 compounds, 45% hits;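 active = mean of three repeat readings of reporter signal inhibition above a set limit, cut at about 70% in these data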;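 also: 0% = tunicamycin plus vehicle and 100% = wells lacking tunicamycin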
# * hit, by the source's call; i = inactive; nt = no result given. In the library only some 12% were active in any assay of this set; here they are far more common. Rule as the data show it, unless noted: active = inhibition above about 50%; inactive = the rest.
SMILES,Arbovirus anti,PKD1 inh,L major viab,Wee1 degr inh,CHOP inhibitor,Rad51 HR inh,CHOP confirm
Cc1ccnc(NC(=O)c2sc3ccccc3c2Cl)c1,-3.0,-5.4,45.8,-0.6,99.5*,8.8,61.6
CCS(=O)(=O)N1CCC(C(=O)N2CCN(Cc3ccccc3)CC2)CC1,7.0,-4.5,0.4,-1.6,15.5,-33.0,nt
CC(C)(C)C(=O)Cn1ncc(Br)c(Br)c1=O,-26.9,3.0,55.8*,-0.1,104.5*,11.6,84.8*
CC1(C)CC(=O)C2=C(C1)N(Cc1cccnc1)C(=O)C2(NC(=O)c1ccc(F)cc1)C(F)(F)F (stereo unspecified),nt,-3.5,-5.0,-1.5,21.3,-5.4,nt
O=S(=O)(NCC(Nc1ccc(Cl)cc1)c1ccccc1)c1ccccc1 (stereo unspecified),-28.9,-4.7,13.3,-1.9,98.6*,-1.1,22.3
C=C(C)COc1ccc(-c2[nH]ncc2Oc2cccc(OC)c2)c(O)c1,-31.3,17.5,74.0*,-1.6,103.0*,-10.1,12.0
N=C1/C(=C\c2coc3ccccc3c2=O)C(=O)N=C2SC(c3ccncc3)=NN12,nt,nt,nt,-1.8,102.1*,i,-3.5
COc1ccc(/C=C/C(=O)NC(=S)NNC(=O)Cc2cccs2)cc1,-33.0,-8.0,98.2*,3.3,109.9*,nt,44.6
CC1(c2ccc(OC(F)F)cc2)NC(=O)N(/N=C/c2c(O)ccc3ccccc23)C1=O (stereo unspecified),-0.2,-18.8,49.6,-1.8,100.7*,-2.5,95.8*
Cc1nc2ccccc2c(=O)n1/N=C/c1ccc(O)cc1O,-4.6,-3.1,-2.3,3.0,14.1,7.2,nt
CC(C)CC(=O)/C(=C\c1ccc(Cl)cc1Cl)n1cncn1,-44.9,-7.8,100.4*,-2.9,109.1*,17.6,2.9
CCOC(=O)c1sc(NC(=O)CSc2nnnn2-c2ccc(C)cc2C)nc1C,-0.6,4.2,-5.1,6.3,100.2*,nt,20.2
FC(F)C(F)(F)C(F)(F)C(F)(F)c1cc(-c2ccccc2)n[nH]1,-28.4,3.8,-4.5,-0.3,106.1*,-3.7,110.6*
Oc1ccc(/C=N/N2CCN(C3c4ccccc4-c4ccccc43)CC2)c(O)c1,-39.0,4.4,-2.5,5.1,100.1*,-1.6,112.3*
CC(=O)Nc1ccc(-c2nnc(SCC(=O)c3ccc4c(c3)Cc3ccccc3-4)n2C)cc1,-7.2,14.5,-1.2,-1.9,105.0*,8.4,-86.2
C#CCn1c(C)cc(C)c(S(=O)(=O)c2ccccc2)c1=O,1.5,-6.3,-3.0,8.3,-13.7,2.0,nt
Cc1ccc(SCc2nc3ccccc3n2CC(=O)Nc2ccc(Cl)cc2)cc1,-20.1,-6.1,37.1,2.3,44.7,4.7,nt
Cc1scc(C(=O)N/N=C/c2ccc(Cl)s2)c1C,-11.6,2.5,-9.1,0.0,16.0,2.6,nt
O=C(Cc1ccc(Cl)c(Cl)c1)Nc1ccc2[nH]c(=O)[nH]c2c1,-0.9,0.1,-14.1,-0.2,98.4*,2.2,5.5
CCCSc1nc2cc(C)c(C)cc2n1CC(C)O (stereo unspecified),4.5,0.5,4.2,1.0,-5.6,-2.0,nt
S=C(Nc1ccccc1)Nc1ccc(OCc2ccc(Cl)cc2Cl)cc1,-10.1,8.7,18.4,-0.7,107.7*,0.6,115.1*
O=C(CNc1cccc(C(F)(F)F)c1)N/N=C/c1cccc(Br)c1,-2.8,-0.9,0.2,2.0,99.0*,6.4,107.7*
CCN(CC)c1ccc2cc(-c3nc4ccccc4[nH]3)c(=O)oc2c1,-3.0,45.6,37.4,-1.8,100.4*,i,40.6
Cc1cc(/C=c2/sc3nc4ccccc4n3c2=O)c(C)n1-c1ccccn1,-8.8,-8.2,-2.5,-3.5,106.6*,-11.2,118.5*
Cc1csc(NC(=O)C(NC(=O)c2ccccc2F)C(C)C)n1 (stereo unspecified),26.0,-4.2,-1.6,0.1,4.0,7.0,nt
SMILES,Arbovirus anti,PKD1 inh,L major viab,Wee1 degr inh,CHOP inhibitor,Rad51 HR inh,CHOP confirm
O=C(c1cccnc1)N1N=C(c2cccs2)CC1c1ccc(F)cc1 (stereo unspecified),0.8,-3.6,22.9,-2.9,1.6,-6.1,nt
CCc1nnc(NS(=O)(=O)c2ccc(NC(=S)NC(=O)/C=C/c3ccc(C(C)C)cc3)cc2)s1,3.8,3.5,-8.4,-1.6,104.7*,-4.2,117.7*
O=C(Nc1cccc(Cl)c1Cl)c1ccc(-c2ccccc2)cc1,-6.1,12.8,-8.4,4.3,25.9,nt,nt
Cc1cc(C2=NNC(=NC3CC3)SC2)c(C)n1-c1ccccc1F,4.2,-0.6,76.7*,-3.9,104.7*,-3.4,124.7*
Cc1occc1-c1nnc(SCC(=O)O)n1-c1ccccc1,nt,nt,nt,-1.5,-22.2,-17.3,nt
Cc1ccc(OCC(O)Cn2c(=N)n(Cc3ccccc3)c3ccccc32)cc1 (stereo unspecified),-32.5,8.2,100.4*,0.6,104.9*,-10.1,50.4
Cc1[nH]nc2c1C(=O)CC(C)(C)C2,-1.0,4.4,-4.5,-0.3,56.2,10.0,nt
CCOC(=O)C(=O)Nc1ccc(S(=O)(=O)N2CCOCC2)cc1OC,6.5,10.5,-3.6,5.8,-4.9,-0.7,nt
Cc1cc(C)c(C)c(OCc2nc(-c3cccnc3)no2)c1,2.6,-1.8,1.4,1.2,96.7*,2.2,35.3
CCC(C)(C)NC(=O)C(c1cccn1C)N(C(=O)Cn1nnc2ccccc21)c1ccc(F)cc1 (stereo unspecified),1.1,5.0,1.5,7.0,96.1*,7.2,78.9*
Cn1c(SCc2ccc([N+](=O)[O-])cc2)nnc1-c1cccnc1,5.8,-2.0,-2.8,-1.2,-4.7,0.9,nt
COc1ccc(NC(=O)CSc2ncn(-c3ccccc3)n2)cc1Cl,6.2,1.8,1.6,-1.3,38.4,4.7,nt
Cc1ccc(NC(=S)N(CCC(C)C)C(C)c2ccncc2)c(Cl)c1 (stereo unspecified),nt,nt,nt,2.0,21.9,20.2,nt
Cn1c(SCC(=O)N/N=C/c2ccc([N+](=O)[O-])s2)nnc1-c1ccccc1,-44.4,1.8,100.5*,-1.4,104.8*,nt,-8.5
Cc1ccc(NN2C(=O)C=C(c3ccc(Cl)cc3)C2=O)cc1,-14.1,0.3,5.7,-3.4,108.1*,5.0,140.3*
Cc1cc(NC(=O)NC2(C(F)(F)F)Oc3ccc(Cl)cc3O2)no1 (stereo unspecified),1.5,4.4,30.1,0.5,98.9*,1.5,114.3*
COCCNC(=O)/C(C#N)=C\c1ccc(CNS(=O)(=O)c2ccc(C)cc2)o1,6.1,-1.8,-4.2,-4.0,9.2,30.6,nt
CCCCCc1cc(=O)oc2c(C(CCN3CCCCC3)c3cc(OC)c(OC)c(OC)c3)c(OC)cc(OC)c12 (stereo unspecified),nt,nt,nt,nt,104.7*,6.0,52.8
